{"source": "ChEMBL document CHEMBL1165965", "about": "“Synthesis and structure-activity relationships of 1,2,3,4-tetrahydropyrido[2,3-b]pyrazines as potent and selective inhibitors of the anaplastic lymphoma kinase” (Bioorg Med Chem, 2010)", "key": {"[1]": {"biological_target": "T1, Mitogen-activated protein kinase kinase kinase kinase 3 (Homo sapiens) (UniProt Q8IVH8)", "T1 sequence (whole entry)": "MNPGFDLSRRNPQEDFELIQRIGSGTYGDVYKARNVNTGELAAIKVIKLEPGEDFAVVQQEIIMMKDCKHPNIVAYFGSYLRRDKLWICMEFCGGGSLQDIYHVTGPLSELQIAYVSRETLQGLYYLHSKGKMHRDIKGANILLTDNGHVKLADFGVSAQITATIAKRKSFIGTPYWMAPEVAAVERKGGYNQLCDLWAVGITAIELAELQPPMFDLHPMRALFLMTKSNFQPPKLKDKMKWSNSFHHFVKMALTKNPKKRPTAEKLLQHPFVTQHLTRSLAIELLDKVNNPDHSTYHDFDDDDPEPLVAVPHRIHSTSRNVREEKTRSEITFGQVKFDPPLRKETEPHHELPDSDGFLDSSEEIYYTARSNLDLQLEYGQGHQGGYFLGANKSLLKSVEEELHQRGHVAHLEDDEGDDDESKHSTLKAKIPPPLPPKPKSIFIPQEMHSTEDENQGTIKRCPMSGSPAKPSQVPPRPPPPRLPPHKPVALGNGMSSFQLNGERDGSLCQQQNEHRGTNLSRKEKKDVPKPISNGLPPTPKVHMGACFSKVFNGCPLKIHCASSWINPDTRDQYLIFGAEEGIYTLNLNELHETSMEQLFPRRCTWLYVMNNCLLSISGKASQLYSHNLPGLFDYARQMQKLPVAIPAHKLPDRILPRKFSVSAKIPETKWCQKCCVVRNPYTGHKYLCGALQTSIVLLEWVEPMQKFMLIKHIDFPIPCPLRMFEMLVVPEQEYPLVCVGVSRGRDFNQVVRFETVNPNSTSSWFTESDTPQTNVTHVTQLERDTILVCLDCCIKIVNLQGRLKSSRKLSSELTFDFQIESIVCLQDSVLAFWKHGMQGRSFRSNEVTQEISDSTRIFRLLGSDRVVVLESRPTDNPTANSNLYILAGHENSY", "test": "Inhibition of MAP4K3 at 1 uM", "procedure,_shortened": "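Single-concentration screen on the Ambit KINOMEscan platform, run against a panel of 250–400 kinases. Per-kinase inhibition was also summarized as S(90), the fraction of kinases inhibited by more than 90%.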"}, "[2]": {"biological_target": "T2, Cyclin-dependent kinase-like 5 (Homo sapiens) (UniProt O76039)", "T2 sequence (whole entry)": "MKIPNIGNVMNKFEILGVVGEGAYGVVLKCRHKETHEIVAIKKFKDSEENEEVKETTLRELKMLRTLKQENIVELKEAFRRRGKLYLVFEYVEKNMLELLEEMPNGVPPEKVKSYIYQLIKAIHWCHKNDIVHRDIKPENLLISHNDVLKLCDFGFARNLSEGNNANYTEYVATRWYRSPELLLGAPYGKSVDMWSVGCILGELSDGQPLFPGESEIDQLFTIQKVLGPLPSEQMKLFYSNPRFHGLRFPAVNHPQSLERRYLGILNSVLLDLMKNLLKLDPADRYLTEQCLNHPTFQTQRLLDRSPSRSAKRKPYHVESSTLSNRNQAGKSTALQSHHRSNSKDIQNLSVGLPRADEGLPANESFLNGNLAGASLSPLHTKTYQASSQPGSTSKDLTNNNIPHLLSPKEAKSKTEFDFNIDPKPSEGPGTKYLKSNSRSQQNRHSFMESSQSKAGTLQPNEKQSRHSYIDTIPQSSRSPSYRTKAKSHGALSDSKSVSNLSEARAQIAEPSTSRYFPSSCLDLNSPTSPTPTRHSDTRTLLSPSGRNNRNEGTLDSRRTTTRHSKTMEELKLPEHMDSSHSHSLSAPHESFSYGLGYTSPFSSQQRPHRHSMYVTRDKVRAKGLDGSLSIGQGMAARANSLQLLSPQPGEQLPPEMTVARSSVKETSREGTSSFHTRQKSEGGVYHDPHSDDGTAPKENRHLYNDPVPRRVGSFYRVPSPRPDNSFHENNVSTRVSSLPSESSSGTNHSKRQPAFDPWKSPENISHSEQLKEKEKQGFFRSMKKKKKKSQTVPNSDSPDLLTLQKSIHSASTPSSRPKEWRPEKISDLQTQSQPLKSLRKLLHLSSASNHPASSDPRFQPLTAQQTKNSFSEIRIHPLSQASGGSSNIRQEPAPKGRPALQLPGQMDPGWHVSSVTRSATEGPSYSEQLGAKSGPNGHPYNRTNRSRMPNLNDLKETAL", "test": "Inhibition of CDKL5 at 1 uM"}, "[3]": {"biological_target": "T3, Myosin light chain kinase family member 4 (Homo sapiens) (UniProt Q86YV6)", "T3 sequence (whole entry)": "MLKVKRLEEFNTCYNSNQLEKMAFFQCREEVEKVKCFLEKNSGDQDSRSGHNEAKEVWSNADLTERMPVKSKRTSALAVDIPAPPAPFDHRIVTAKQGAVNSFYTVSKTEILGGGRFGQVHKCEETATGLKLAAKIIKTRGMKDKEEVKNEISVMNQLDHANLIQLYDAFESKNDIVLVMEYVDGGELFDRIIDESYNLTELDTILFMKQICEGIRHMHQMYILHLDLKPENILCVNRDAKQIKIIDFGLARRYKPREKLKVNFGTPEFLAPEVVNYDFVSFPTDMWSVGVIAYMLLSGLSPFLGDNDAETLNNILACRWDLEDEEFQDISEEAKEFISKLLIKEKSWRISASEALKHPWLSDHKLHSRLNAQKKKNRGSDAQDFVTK", "test": "Inhibition of SgK085 at 1 uM"}, "[4]": {"biological_target": "Serine/threonine-protein kinase MRCK beta (Homo sapiens) (UniProt Q9Y5S2)", "sequence (Q9Y5S2 whole entry)": "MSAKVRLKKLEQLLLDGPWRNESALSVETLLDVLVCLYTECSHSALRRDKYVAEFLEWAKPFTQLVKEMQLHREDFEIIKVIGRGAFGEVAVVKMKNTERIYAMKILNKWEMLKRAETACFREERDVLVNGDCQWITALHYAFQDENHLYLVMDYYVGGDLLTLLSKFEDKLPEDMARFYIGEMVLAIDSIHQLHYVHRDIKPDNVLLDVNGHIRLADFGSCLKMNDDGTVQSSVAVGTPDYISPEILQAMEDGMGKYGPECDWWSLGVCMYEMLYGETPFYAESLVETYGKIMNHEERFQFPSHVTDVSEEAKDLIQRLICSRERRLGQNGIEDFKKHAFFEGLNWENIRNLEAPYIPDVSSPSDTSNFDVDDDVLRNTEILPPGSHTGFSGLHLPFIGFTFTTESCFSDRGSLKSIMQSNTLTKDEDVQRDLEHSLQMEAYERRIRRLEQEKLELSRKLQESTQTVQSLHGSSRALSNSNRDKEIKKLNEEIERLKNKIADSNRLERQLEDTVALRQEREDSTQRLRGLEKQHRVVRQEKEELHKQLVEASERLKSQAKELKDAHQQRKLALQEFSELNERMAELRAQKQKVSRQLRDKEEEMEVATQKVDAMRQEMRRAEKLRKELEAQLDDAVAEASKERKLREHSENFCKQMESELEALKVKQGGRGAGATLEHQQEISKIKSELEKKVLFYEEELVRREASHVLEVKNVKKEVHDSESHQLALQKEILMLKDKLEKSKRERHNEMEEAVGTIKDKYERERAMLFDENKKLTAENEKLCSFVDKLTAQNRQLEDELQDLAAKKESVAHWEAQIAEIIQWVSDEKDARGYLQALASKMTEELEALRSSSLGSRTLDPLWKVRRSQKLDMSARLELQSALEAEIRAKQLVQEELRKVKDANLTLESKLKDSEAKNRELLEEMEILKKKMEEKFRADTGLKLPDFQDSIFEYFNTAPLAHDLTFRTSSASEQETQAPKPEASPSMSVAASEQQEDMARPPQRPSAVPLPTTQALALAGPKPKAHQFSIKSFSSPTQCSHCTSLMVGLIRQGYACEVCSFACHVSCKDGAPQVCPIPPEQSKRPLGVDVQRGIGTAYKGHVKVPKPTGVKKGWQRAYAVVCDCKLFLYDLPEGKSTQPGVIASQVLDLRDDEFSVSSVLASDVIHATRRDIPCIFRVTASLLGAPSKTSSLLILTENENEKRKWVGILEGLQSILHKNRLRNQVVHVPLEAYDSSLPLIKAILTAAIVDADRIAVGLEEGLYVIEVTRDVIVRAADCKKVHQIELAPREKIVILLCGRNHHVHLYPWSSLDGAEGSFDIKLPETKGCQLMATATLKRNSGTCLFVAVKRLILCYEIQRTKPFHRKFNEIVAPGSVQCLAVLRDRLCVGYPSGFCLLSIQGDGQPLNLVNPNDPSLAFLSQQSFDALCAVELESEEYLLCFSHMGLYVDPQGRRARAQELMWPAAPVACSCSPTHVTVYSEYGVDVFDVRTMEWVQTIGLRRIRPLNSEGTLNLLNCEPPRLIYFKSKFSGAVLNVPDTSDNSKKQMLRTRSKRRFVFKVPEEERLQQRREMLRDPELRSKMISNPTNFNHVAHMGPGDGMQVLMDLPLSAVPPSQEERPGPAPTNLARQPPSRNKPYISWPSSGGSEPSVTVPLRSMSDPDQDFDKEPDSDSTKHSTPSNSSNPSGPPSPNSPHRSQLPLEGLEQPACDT", "test": "Inhibition of MRCKB at 1 uM"}}}
{"smiles": "CN1CCN(c2ccc(-c3cnc4c(c3)N(Cc3cc(F)ccc3F)CCN4)cn2)CC1", "values": [{"measurement": "inhibition", "setting": "[1]", "result": "< 50", "unit": "%"}, {"measurement": "inhibition", "setting": "[2]", "result": "< 50", "unit": "%"}, {"measurement": "inhibition", "setting": "[3]", "result": "< 50", "unit": "%"}, {"measurement": "inhibition", "setting": "[4]", "result": "< 50", "unit": "%"}]}
{"smiles": "CC(=O)N1CCN(c2cc(-c3cnc4c(c3)N(Cc3cc(Cl)ccc3C(F)(F)F)CCN4)ccn2)CC1", "values": [{"measurement": "inhibition", "setting": "[1]", "result": "< 50", "unit": "%"}, {"measurement": "inhibition", "setting": "[2]", "result": "< 50", "unit": "%"}, {"measurement": "inhibition", "setting": "[3]", "result": "< 50", "unit": "%"}, {"measurement": "inhibition", "setting": "[4]", "result": "< 50", "unit": "%"}]}
{"smiles": "CN1CCN(c2ccc(-c3cnc4c(c3)N(Cc3c(F)ccc(F)c3Cl)CCN4)cn2)CC1", "values": [{"measurement": "inhibition", "setting": "[1]", "result": 91, "unit": "%"}, {"measurement": "inhibition", "setting": "[2]", "result": "< 50", "unit": "%"}, {"measurement": "inhibition", "setting": "[3]", "result": "< 50", "unit": "%"}, {"measurement": "inhibition", "setting": "[4]", "result": "< 50", "unit": "%"}]}
{"smiles": "FC(F)(F)c1ccc(Cl)cc1CN1CCNc2ncc(-c3ccnc(N4CCNCC4)c3)cc21", "values": [{"measurement": "inhibition", "setting": "[1]", "result": 70, "unit": "%"}, {"measurement": "inhibition", "setting": "[2]", "result": "< 50", "unit": "%"}, {"measurement": "inhibition", "setting": "[3]", "result": "< 50", "unit": "%"}, {"measurement": "inhibition", "setting": "[4]", "result": "< 50", "unit": "%"}]}
{"smiles": "CN1CCN(c2ccc(-c3cnc4c(c3)N(Cc3cc(Cl)ccc3Cl)CCN4)cn2)CC1", "values": [{"measurement": "inhibition", "setting": "[1]", "result": "< 50", "unit": "%"}, {"measurement": "inhibition", "setting": "[2]", "result": "< 50", "unit": "%"}, {"measurement": "inhibition", "setting": "[3]", "result": "< 50", "unit": "%"}, {"measurement": "inhibition", "setting": "[4]", "result": "< 50", "unit": "%"}]}
{"smiles": "O=C(c1ccc(-c2cnc3c(c2)N(Cc2cc(Cl)ccc2C(F)(F)F)CCN3)cc1)N1CCC(N2CCCC2)CC1", "values": [{"measurement": "inhibition", "setting": "[1]", "result": "< 50", "unit": "%"}, {"measurement": "inhibition", "setting": "[4]", "result": "< 50", "unit": "%"}]}
{"smiles": "O=C(O)c1ccc(-c2cnc3c(c2)N(Cc2cc(Cl)ccc2C(F)(F)F)CCN3)cc1", "values": [{"measurement": "inhibition", "setting": "[1]", "result": "< 50", "unit": "%"}, {"measurement": "inhibition", "setting": "[4]", "result": "< 50", "unit": "%"}]}
{"smiles": "CN1CCN(c2ccc(-c3cnc4c(c3)N(Cc3cc(Cl)ccc3C(F)(F)F)CCN4)cn2)CC1", "values": [{"measurement": "inhibition", "setting": "[1]", "result": "< 50", "unit": "%"}, {"measurement": "inhibition", "setting": "[2]", "result": "< 50", "unit": "%"}, {"measurement": "inhibition", "setting": "[3]", "result": "< 50", "unit": "%"}, {"measurement": "inhibition", "setting": "[4]", "result": "< 50", "unit": "%"}]}
{"smiles": "O=C(c1ccc(-c2cnc3c(c2)N(Cc2cc(Cl)ccc2C(F)(F)F)CCN3)cc1)N1CCCCC1", "values": [{"measurement": "inhibition", "setting": "[1]", "result": "< 50", "unit": "%"}, {"measurement": "inhibition", "setting": "[4]", "result": "< 50", "unit": "%"}]}
{"smiles": "COC1CCN(C(=O)c2ccc(-c3cnc4c(c3)N(Cc3cc(Cl)ccc3C(F)(F)F)CCN4)cc2)CC1", "values": [{"measurement": "inhibition", "setting": "[1]", "result": "< 50", "unit": "%"}, {"measurement": "inhibition", "setting": "[4]", "result": "< 50", "unit": "%"}]}
